Measurements published in ChEMBL document CHEMBL4354865 (J Med Chem, 2020).
pIC50: −log10 of the molar value.

Legend:
[1] = Cytotoxicity against human A375 cells assessed as cell viability at 1 uM measured after 48 hrs by MTT assay relative to control; format: cell-based, A-375; conditions: read-out: Activity
How it was run: (§1)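 A375 cells, unstimulated or stimulated with recombinant human IFN-γ, were left untreated or treated with 1 µM compound for 48 h. L-Kyn was measured by HPLC and cell viability was assessed.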

[2] = biological target: T1, Indoleamine 2,3-dioxygenase 1 (Homo sapiens, UniProt P14902); assay: Inhibition of IDO1 in IFNgamma-stimulated human A375 cells assessed as reduction in L-Kyn level at 1 uM measured after 48 hrs by HPLC analysis relative to control; how it was run: as §1
Target sequence in this assay (P14902 whole entry, looked up): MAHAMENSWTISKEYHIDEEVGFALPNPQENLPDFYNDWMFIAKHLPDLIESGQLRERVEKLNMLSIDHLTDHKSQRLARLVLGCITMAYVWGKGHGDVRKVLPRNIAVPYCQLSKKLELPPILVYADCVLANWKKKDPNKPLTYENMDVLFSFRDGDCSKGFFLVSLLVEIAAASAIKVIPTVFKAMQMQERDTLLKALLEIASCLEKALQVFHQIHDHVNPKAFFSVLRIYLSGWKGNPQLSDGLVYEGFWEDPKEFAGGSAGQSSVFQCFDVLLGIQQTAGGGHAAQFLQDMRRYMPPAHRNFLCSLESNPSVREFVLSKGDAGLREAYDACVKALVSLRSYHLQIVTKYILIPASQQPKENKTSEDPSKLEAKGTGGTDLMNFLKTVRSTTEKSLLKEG

[3] = biological target: T1, Indoleamine 2,3-dioxygenase 1; assay: Inhibition of IDO1 in IFNgamma-stimulated human A375 cells assessed as reduction in L-Kyn level measured after 48 hrs by HPLC analysis
Target sequence in this assay (P14902 whole entry): as the sequence (P14902 whole entry, looked up) above

[4] = Chemical stability of the compound; format: physicochemical

| Structure (SMILES) | viability at 48 h, 1 µM [1] [%] | inhibition [2] [%] | pIC50 [3] | Stability [4] |
| --- | --- | --- | --- | --- |
| O=C(NCc1cccc(Cn2cnc3ccccc32)c1)c1ccc[nH]1 | 94 | 72 | – | – |
| O=C(NCc1cccc(Cn2cnc3ccccc32)c1)c1ccco1 | 100 | 25 | – | – |
| O=C(NCc1cccc(Cn2cnc3ccc(Br)cc32)c1)c1cc(Br)c[nH]1 | 99 | 98 | 7.72 | Unstable |
| O=C(NCc1cccc(Cn2cnc3ccccc32)c1)c1cc2ccccc2o1 | 100 | 91 | 6.38 | – |
| O=C(NCc1cccc(Cn2cnc3ccccc32)c1)c1cccs1 | 98 | 62 | – | – |
| O=C(NCc1cccc(Cn2cnc3ccccc32)c1)c1nc2ccccc2[nH]1 | 100 | 83 | 6.39 | – |
| O=C(NCc1cccc(Cn2ccc3ccccc32)c1)c1cc(Br)c[nH]1 | 100 | 0 | – | – |
| Cc1ccc(C(=O)NCc2cccc(Cn3cnc4ccccc43)c2)cc1 | 94 | 88 | 6.49 | – |
| O=C(NCc1cccc(Cn2cnc3ccccc32)c1)c1ccc(C(F)(F)F)cc1 | 97 | 81 | – | – |
| O=C(Cc1ccc2c(c1)OCO2)NCc1cccc(Cn2cnc3ccccc32)c1 | 96 | 5 | – | – |
| O=C(NCc1cccc(Cn2cnc3ccccc32)c1)c1cc2cc(O)ccc2[nH]1 | 99 | 71 | 6.11 | – |
| NCCCC(=O)NCc1cccc(Cn2cnc3ccccc32)c1 | 100 | 0 | – | – |
| O=C(CCN1CCOCC1)NCc1cccc(Cn2cnc3ccccc32)c1 | 100 | 0 | – | – |
| Cc1ccc2[nH]c(C(=O)NCc3cccc(Cn4cnc5ccccc54)c3)cc2c1 | 99 | 90 | 6.20 | – |
| O=C(NCc1cccc(Cn2cnc3ccccc32)c1)c1ccc(Br)cc1 | 96 | 98 | 6.87 | – |
